These results are taken from ChEMBL document CHEMBL1147110, “Antifungal drug susceptibility profile of Pichia anomala isolates from patients presenting with nosocomial fungemia” (2007).

The structures appear in SMILES notation.

Holding throughout (format): functional
For test [1], the system named is Wickerhamomyces anomalus. Briefly: Antimicrobial susceptibility of Pichia anomala from nosocomial fungemia patient assessed as percent susceptible isolates at 0.5 ug/ml by CLSI method. A digest of the protocol: (§1)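 58 P. anomala isolates (52 unrelated bloodstream isolates from Brazil, Argentina and Spain; 6 from unknown US clinical specimens). CLSI broth microdilution, 48 h incubation, read at 530 nm. The MIC endpoint was ≥95% inhibition versus the drug-free well for the polyene and ≥50% for azoles and the echinocandin. Cumulative % of isolates inhibited at each MIC was recorded, with susceptibility assigned by CLSI interpretive criteria.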

Test [2] deals with Wickerhamomyces anomalus. Briefly: Antimicrobial susceptibility of Pichia anomala from nosocomial fungemia patient assessed as percent susceptible isolates at 0.06 ug/ml by CLSI method. A digest of the protocol:
(§2)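 CLSI broth microdilution on 58 P. anomala isolates: 52 unrelated bloodstream isolates (36 Brazil, 13 Argentina, 3 Spain) and 6 from unknown clinical specimens (USA). Fluconazole was tested at 0.12–64 µg/ml. MICs were read spectrophotometrically at 530 nm after 48 h. Endpoints were ≥95% inhibition vs drug-free control for amphotericin B, and ≥50% for azoles and caspofungin. Results are given as cumulative % of isolates at each MIC.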

In test [3] the test system is Wickerhamomyces anomalus. Briefly: Antimicrobial susceptibility of Pichia anomala from nosocomial fungemia patient assessed as percent susceptible isolates at 0.25 ug/ml by EUCAST method. A digest of the protocol:
(§3)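 58 P. anomala isolates (52 unrelated bloodstream isolates from Brazil, Argentina and Spain; 6 from unknown US clinical specimens). EUCAST broth microdilution, 24 h incubation, spectrophotometric reading at 530 nm. The MIC endpoint was ≥95% inhibition versus the drug-free control for the polyene and ≥50% for azoles and the echinocandin. Cumulative % of isolates inhibited at each MIC was recorded.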

The test system of test [4] is Wickerhamomyces anomalus. Briefly: Antimicrobial susceptibility of Pichia anomala from nosocomial fungemia patient assessed as percent susceptible isolates at 0.12 ug/ml by EUCAST method. A digest of the protocol:
(§4)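 EUCAST broth microdilution on the same 58 P. anomala isolates (52 bloodstream isolates from Brazil, Argentina and Spain; 6 from USA). MICs were read spectrophotometrically at 530 nm after 24 h incubation. Endpoints were complete or nearly complete (≥95%) inhibition for amphotericin B, and ≥50% inhibition for azoles and caspofungin, relative to drug-free control. Isolates were tallied as cumulative % per MIC.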

For test [5], the system named is Wickerhamomyces anomalus. Briefly: Antimicrobial susceptibility of Pichia anomala from nosocomial fungemia patient assessed as percent susceptible isolates at 0.06 ug/ml by EUCAST method. A digest of the protocol:
as §4

Test [6] relates to Wickerhamomyces anomalus. Briefly: Antimicrobial susceptibility of Pichia anomala from nosocomial fungemia patient assessed as percent susceptible isolates at 0.25 ug/ml by CLSI method. A digest of the protocol: as §2
In test [7] the test system is Wickerhamomyces anomalus. Briefly: Antimicrobial susceptibility of Pichia anomala from nosocomial fungemia patient assessed as percent susceptible isolates at 0.03 ug/ml by CLSI method. A digest of the protocol:
as §2

For test [8], the system named is Wickerhamomyces anomalus. Briefly: Antimicrobial susceptibility of Pichia anomala from nosocomial fungemia patient assessed as percent susceptible isolates by CLSI method. A digest of the protocol:
as §1

Test [9] concerns Wickerhamomyces anomalus. Briefly: Antimicrobial susceptibility of Pichia anomala from nosocomial fungemia patient assessed as percent susceptible isolates at 1 ug/ml by EUCAST method. A digest of the protocol:
as §4

The subject of test [10] is Wickerhamomyces anomalus. Briefly: Antimicrobial susceptibility of Pichia anomala from nosocomial fungemia patient assessed as percent susceptible isolates at 0.015 ug/ml by EUCAST method. A digest of the protocol:
as §4

Test [11] relates to Wickerhamomyces anomalus. Briefly: Antimicrobial susceptibility of Pichia anomala from nosocomial fungemia patient assessed as percent susceptible isolates at 0.5 ug/ml by EUCAST method. A digest of the protocol: as §4
The test system of test [12] is Wickerhamomyces anomalus. Briefly: Antimicrobial susceptibility of Pichia anomala from nosocomial fungemia patient assessed as percent susceptible isolates at 0.12 ug/ml by CLSI method. A digest of the protocol:
as §1

In test [13] the test system is Wickerhamomyces anomalus. Briefly: Antimicrobial susceptibility of Pichia anomala from nosocomial fungemia patient assessed as percent susceptible isolates at 0.015 ug/ml by CLSI method. A digest of the protocol:
as §2

Test [14] relates to Wickerhamomyces anomalus. Briefly: Antimicrobial susceptibility of Pichia anomala from nosocomial fungemia patient assessed as percent susceptible isolates at 0.03 ug/ml by EUCAST method. A digest of the protocol: as §4
Test [15] concerns Wickerhamomyces anomalus. Briefly: Antimicrobial susceptibility of Pichia anomala from nosocomial fungemia patient assessed as percent susceptible isolates by EUCAST method. A digest of the protocol: as §4
The subject of test [16] is Wickerhamomyces anomalus. Briefly: Antimicrobial susceptibility of Pichia anomala from nosocomial fungemia patient assessed as percent susceptible isolates at 1 ug/ml by CLSI method. A digest of the protocol: as §2
The subject of test [17] is Wickerhamomyces anomalus. Briefly: Antimicrobial susceptibility of Pichia anomala from nosocomial fungemia patient assessed as percent susceptible isolates at 2 ug/ml by EUCAST method. A digest of the protocol:
as §3

The test system of test [18] is Wickerhamomyces anomalus. Briefly: Antimicrobial susceptibility of Pichia anomala from nosocomial fungemia patient assessed as percent susceptible isolates at 8 ug/ml by EUCAST method. A digest of the protocol: as §3
The subject of test [19] is Wickerhamomyces anomalus. Briefly: Antimicrobial susceptibility of Pichia anomala from nosocomial fungemia patient assessed as percent susceptible isolates at 4 ug/ml by CLSI method. A digest of the protocol:
as §1

Test [20] concerns Wickerhamomyces anomalus. Briefly: Antimicrobial susceptibility of Pichia anomala from nosocomial fungemia patient assessed as percent susceptible isolates at 2 ug/ml by CLSI method. A digest of the protocol:
as §1

The subject of test [21] is Wickerhamomyces anomalus. Briefly: Antimicrobial susceptibility of Pichia anomala from nosocomial fungemia patient assessed as percent susceptible isolates at 16 ug/ml by CLSI method. A digest of the protocol:
as §1

The subject of test [22] is Wickerhamomyces anomalus. Briefly: Antimicrobial susceptibility of Pichia anomala from nosocomial fungemia patient assessed as percent susceptible isolates at 4 ug/ml by EUCAST method. A digest of the protocol:
as §3

For test [23], the system named is Wickerhamomyces anomalus. Briefly: Antimicrobial susceptibility of Pichia anomala from nosocomial fungemia patient assessed as percent susceptible isolates at 8 ug/ml by CLSI method. A digest of the protocol:
as §1

Test [24] relates to Wickerhamomyces anomalus. Briefly: Antimicrobial susceptibility of Pichia anomala from nosocomial fungemia patient assessed as percent susceptible isolates at 16 ug/ml by EUCAST method. A digest of the protocol:
as §3

Consider `C[C@@H]1[C@H](O)[C@@H](C)/C=C/C=C/C=C/C=C/C=C/C=C/C=C/[C@H](O[C@@H]2O[C@H](C)[C@@H](O)[C@H](N)[C@@H]2O)C[C@@H]2O[C@](O)(C[C@@H](O)C[C@@H](O)[C@H](O)CC[C@@H](O)C[C@@H](O)CC(=O)O[C@H]1C)C[C@H](O)[C@H]2C(=O)O` [AMPHOTERICIN B], for which the “Cumulative percent of isolates inhibited” value turned out to be 88% in the test on Wickerhamomyces anomalus [1], 0% in the test on Wickerhamomyces anomalus [2], 36% in the test with Wickerhamomyces anomalus [6] and 0% with Wickerhamomyces anomalus [7]. Besides, the Activity was 55.1% with Wickerhamomyces anomalus [3]; 15.5% with Wickerhamomyces anomalus [4]; 0% with Wickerhamomyces anomalus [5]; 100% in the test with Wickerhamomyces anomalus [8]; 100% with Wickerhamomyces anomalus [9]; 0% in the test with Wickerhamomyces anomalus [10]. Moreover, the Activity with Wickerhamomyces anomalus [11] is listed as 94.7%; with Wickerhamomyces anomalus [12], 12%; in the test with Wickerhamomyces anomalus [13] it was 0%; in the test on Wickerhamomyces anomalus [14], 0%; with Wickerhamomyces anomalus [15], 100%; in the test with Wickerhamomyces anomalus [16], 100%.

Take `C[C@@H](c1ncncc1F)[C@](O)(Cn1cncn1)c1ccc(F)cc1F` [VORICONAZOLE]: the “Cumulative percent of isolates inhibited” value with Wickerhamomyces anomalus [1] was 100%; in the test on Wickerhamomyces anomalus [2], 18.9%; in the test on Wickerhamomyces anomalus [6] it was 96.5%; in the test with Wickerhamomyces anomalus [7] it was 3.4%. Besides, the Activity with Wickerhamomyces anomalus [3] amounted to 100%; with Wickerhamomyces anomalus [4] it was 65.5%; in the test with Wickerhamomyces anomalus [5], 29.3%; in the test with Wickerhamomyces anomalus [8], 100%; with Wickerhamomyces anomalus [10], 0%; in the test on Wickerhamomyces anomalus [12], 39.6%. The Activity with Wickerhamomyces anomalus [13] stood at 0%; in the test with Wickerhamomyces anomalus [14], 3.4%; in the test on Wickerhamomyces anomalus [15] it was 100%.

Consider `CCC(C)n1ncn(-c2ccc(N3CCN(c4ccc(OCC5COC(Cn6cncn6)(c6ccc(Cl)cc6Cl)O5)cc4)CC3)cc2)c1=O` (stereo not given) [ITRACONAZOLE], for which the “Cumulative percent of isolates inhibited” value with Wickerhamomyces anomalus [1] was found to be 96.5%; in the test on Wickerhamomyces anomalus [2] it was 12%; in the test on Wickerhamomyces anomalus [6], 74.1%; in the test with Wickerhamomyces anomalus [7], 0%. In addition, the Activity amounted to 91.2% with Wickerhamomyces anomalus [3]; 39.5% in the test on Wickerhamomyces anomalus [4]; 7% in the test on Wickerhamomyces anomalus [5]; 36.2% in the test with Wickerhamomyces anomalus [8]; 100% in the test with Wickerhamomyces anomalus [9]; 0% in the test with Wickerhamomyces anomalus [10]. Further, the Activity in the test with Wickerhamomyces anomalus [11] worked out at 98.2%; in the test with Wickerhamomyces anomalus [12], 36.1%; with Wickerhamomyces anomalus [13], 1.7%; in the test with Wickerhamomyces anomalus [14], 0%; with Wickerhamomyces anomalus [15] it was 39.6%; in the test with Wickerhamomyces anomalus [16], 100%.

For `CC[C@H](C)C[C@H](C)CCCCCCCCC(=O)N[C@H]1C[C@@H](O)[C@@H](NCCN)NC(=O)[C@@H]2[C@@H](O)CCN2C(=O)[C@H]([C@H](O)CCN)NC(=O)[C@H]([C@H](O)[C@@H](O)c2ccc(O)cc2)NC(=O)[C@@H]2C[C@@H](O)CN2C(=O)[C@H]([C@@H](C)O)NC1=O` [CASPOFUNGIN], the “Cumulative percent of isolates inhibited” value in the test with Wickerhamomyces anomalus [2] was 17.2%; in the test on Wickerhamomyces anomalus [6] it was 100%; in the test with Wickerhamomyces anomalus [7], 1.7%. The Activity in the test with Wickerhamomyces anomalus [4] is on record as 100%; in the test with Wickerhamomyces anomalus [5] it was 70.6%; in the test on Wickerhamomyces anomalus [8] it was 100%; in the test on Wickerhamomyces anomalus [10], 0%; in the test with Wickerhamomyces anomalus [12] it was 84.5%; in the test on Wickerhamomyces anomalus [13], 0%. Besides, the Activity is 12% in the test on Wickerhamomyces anomalus [14] and 100% in the test on Wickerhamomyces anomalus [15].

With `OC(Cn1cncn1)(Cn1cncn1)c1ccc(F)cc1F` [FLUCONAZOLE], the “Cumulative percent of isolates inhibited” value in the test with Wickerhamomyces anomalus [1] was 0%. The Activity is listed as 0% in the test with Wickerhamomyces anomalus [2]; 22.4% in the test on Wickerhamomyces anomalus [17]; 0% in the test with Wickerhamomyces anomalus [3]; 96.5% in the test on Wickerhamomyces anomalus [18]; 0% with Wickerhamomyces anomalus [4]; 0% in the test on Wickerhamomyces anomalus [5]. The Activity in the test on Wickerhamomyces anomalus [6] is 0%; with Wickerhamomyces anomalus [7] it was 0%; in the test on Wickerhamomyces anomalus [19], 56.8%; in the test on Wickerhamomyces anomalus [8], 96.6%; with Wickerhamomyces anomalus [9], 0%; with Wickerhamomyces anomalus [10] it was 0%. The Activity with Wickerhamomyces anomalus [20] is on record as 15.5%; in the test with Wickerhamomyces anomalus [11], 0%; with Wickerhamomyces anomalus [21] it was 100%; in the test with Wickerhamomyces anomalus [12], 0%; in the test on Wickerhamomyces anomalus [22], 55.1%; with Wickerhamomyces anomalus [13], 0%. Further, the Activity is on record as 93% in the test on Wickerhamomyces anomalus [23]; 0% in the test with Wickerhamomyces anomalus [14]; 93% with Wickerhamomyces anomalus [15]; 0% in the test with Wickerhamomyces anomalus [16]; 100% in the test on Wickerhamomyces anomalus [24].
